Source: ChEMBL document CHEMBL1125484, “Nonpeptide angiotensin II receptor antagonists: synthetic and computational chemistry of N-[[4-[2-(2H-tetrazol-5-yl)-1-cycloalken-1-yl]phenyl]methyl]imidazole derivatives and their in vitro activity” (J Med Chem, 1992)

Columns and labels:
Oryctolagus cuniculus = species: Oryctolagus cuniculus; test: pA2 value was determined by the compound's ability to antagonize the AII-induced contraction of rabbit aorta rings.; type: functional; settings: read-out: pA2 (converted)
Summary of the method: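 Thoracic aorta rings (3 mm) from New Zealand white rabbits were held in 37 °C physiological salt solution aerated with 95% O2/5% CO2, and isometric tension was recorded. A cumulative AII curve (10^-10 to 10^-7 M) was run, the tissue washed, and the compound added in DMSO for 30 min before the AII curve was repeated. Responses were expressed as % of control maximum, with EC50s from four-parameter logistic fits.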

[1] = Partition coefficient (logP); type: physicochemical; settings: octanol/water
[2] = target: T1, Type-1 angiotensin II receptor B (Rattus norvegicus, UniProt P29089); test: Concentration required to inhibit binding of radioligand [125I]AII to angiotensin II receptor, type 1 in rat adrenal glomerulosa tissue
T1 sequence (P29089 whole entry): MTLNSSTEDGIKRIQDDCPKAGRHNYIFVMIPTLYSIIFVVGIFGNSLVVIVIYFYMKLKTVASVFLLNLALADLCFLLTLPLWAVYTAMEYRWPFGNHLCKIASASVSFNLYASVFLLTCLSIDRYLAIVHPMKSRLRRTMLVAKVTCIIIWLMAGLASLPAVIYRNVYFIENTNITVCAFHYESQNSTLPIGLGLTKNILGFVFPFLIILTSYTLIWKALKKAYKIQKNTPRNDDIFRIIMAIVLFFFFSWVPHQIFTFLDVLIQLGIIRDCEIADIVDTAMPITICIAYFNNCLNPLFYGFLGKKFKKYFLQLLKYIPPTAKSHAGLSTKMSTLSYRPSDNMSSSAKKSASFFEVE
Summary of the method: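 Buffer was 50 mM Tris, 120 mM NaCl, 5 mM MgCl2, 1 mM DTT and 0.05% BSA, with 8–15 μg protein. Antagonists were tested at 10 nM–100 μM, and nonspecific binding was defined with 0.1 μM [Sar1,Ile8]AII. Bound ligand was filtered and gamma-counted in triplicate. IC50 was taken from the linear portion of the displacement curve.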

Row | SMILES | logP [1] | IC50 [2] | Kb (Oryctolagus cuniculus)
1 | CCCCc1nc(Cl)c(C(=O)O)n1Cc1ccc(C2=C(c3nn[nH]n3)CCCCC2)cc1 | 5.37 | 390 nM | 12 nM
2 | CCCCc1nc(Cl)c(C(=O)O)n1Cc1ccc(-c2ccccc2-c2nn[nH]n2)cc1 [CARBOXYLIC ACID METABOLITE] | 4.92 |  | 0.234 nM
3 | CCCCc1nc(Cl)c(CO)n1Cc1ccc(-c2ccccc2-c2nnn[nH]2)cc1 [LOSARTAN] | 4.45 |  | 3.8 nM

Second part, led by results:

Row | logP [1] | IC50 [2] | SMILES | Kb (Oryctolagus cuniculus)
4 | 4.34 |  | CCCCc1nc(Cl)c(CO)n1Cc1ccc(C2=C(c3nnn[nH]3)CCCC2)cc1 | 129 nM
5 | 4.9 | 2800 nM | CCCCc1nc(Cl)c(CO)n1Cc1ccc(C2=C(c3nn[nH]n3)CCCCC2)cc1 | 468 nM
6 | 4.81 | 400 nM | CCCCc1nc(Cl)c(C(=O)O)n1Cc1ccc(C2=C(c3nn[nH]n3)CCCC2)cc1 | 4.07 nM
7 | 4.25 | 310 nM | CCCCc1nc(Cl)c(C(=O)O)n1Cc1ccc(C2=C(c3nnn[nH]3)CCC2)cc1 | 14.5 nM
8 | 3.78 | 3500 nM | CCCCc1nc(Cl)c(CO)n1Cc1ccc(C2=C(c3nnn[nH]3)CCC2)cc1 | 355 nM
